Assay outcomes deposited in PubChem BioAssay by The Scripps Research Institute Molecular Screening Center.
SIAE primary = inhibitors of human sialic acid acetylesterase SIAE | SIAE FP-Rh probe binding, fluorescence polarization | inhibition, % at 9.66 µM | AID 1053197 | actives 0.69% (n = 370,000);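 active = inhibition above a cutoff: mean of compounds within the control limits plus 3 SD of those, cut at about 17% in these data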;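 note: 0% = plate median of compound wells and 100% = probe without SIAE protein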
Target sequence (Q9HAT2 whole entry, looked up): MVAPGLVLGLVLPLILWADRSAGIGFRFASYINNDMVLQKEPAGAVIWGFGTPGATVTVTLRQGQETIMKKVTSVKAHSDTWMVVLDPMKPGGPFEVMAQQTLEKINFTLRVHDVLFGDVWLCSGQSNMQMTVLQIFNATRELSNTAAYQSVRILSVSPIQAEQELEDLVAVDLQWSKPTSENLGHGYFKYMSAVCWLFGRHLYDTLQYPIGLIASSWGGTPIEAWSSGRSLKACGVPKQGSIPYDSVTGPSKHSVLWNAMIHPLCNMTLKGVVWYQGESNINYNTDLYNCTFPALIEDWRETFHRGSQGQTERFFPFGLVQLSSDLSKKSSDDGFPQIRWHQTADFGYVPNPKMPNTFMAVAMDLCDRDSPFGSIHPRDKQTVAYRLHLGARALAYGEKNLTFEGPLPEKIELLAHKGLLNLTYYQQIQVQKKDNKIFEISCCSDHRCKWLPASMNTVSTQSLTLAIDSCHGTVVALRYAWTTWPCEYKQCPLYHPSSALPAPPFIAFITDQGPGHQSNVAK
rCAG RNA binder = binds r(CAG) RNA repeats; r(CAG) RNA repeat, TO-PRO-1 dye displacement fluorescence; inhibition, % at 3 µM; actives 1.3% (n = 370,000);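 active = inhibition above the plate cutoff, the mean of all test compounds on that plate plus 3 SD, cut at about 35% in these data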;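 note: 0% = DMSO alone and 100% = 100 µM mitoxantrone as full dye displacement; higher means more dye released from RNA so lower well fluorescence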
ABHD4 inh = inhibits mouse alpha/beta hydrolase domain 4; Q8VD66; actives 0.54% (n = 370,000); purified mABHD4, FP-Rh probe fluorescence polarization; inhibition, % at 8.92 µM;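 active = inhibition exceeding the mean over every tested compound plus 3 SD, cut at about 30% in these data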;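 note: 0% = plate median of compound wells and 100% = S159A mutant with DMSO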
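System: mouse ABHD4 enzyme, wild type / Medium: HEPES pH 7.0, NaCl, Pluronic buffer / Reagent: FP-Rh activity-based fluorescent probe / Control set: S159A mutant high control, sample median low control / Detection: fluorescence polarization with parallel and perpendicular emission, 525/598 nm / Schedule: 45 min + 60 min at 25 °C / Compound dosing: 8.92 µM, single dose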
TCR-CD3 inh = inhibitors of human TCR-CD3 interaction; TAMRA-labeled TCR probe fluorescence, biochemical; inhibition, % at 9.4 µM; actives 0.37% (n = 360,000); in the data active = inhibition above about 19%;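 note: recombinant mutant TCR 2C K166C tagged with TAMRA read by polarization; 0% = receptor in buffer alone and 100% = receptor with positive control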
PRMT1 FP inh = inhibitors of human PRMT1; AID 652257; Q99873; inhibition, % at 2.79 µM; actives 1.3% (n = 370,000); recombinant PRMT1, activity-based probe fluorescence polarization;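 active = inhibition above about 21% made by adding two undisclosed values, limit read from the data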
rCAG bind conf = r(CAG) RNA repeat binding, confirmation; actives 70% (n = 4,300); TO-PRO-1 dye displacement fluorescence; inhibition, % at 3 µM; shares compounds with rCAG RNA binder;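 active = inhibition above a per-plate cutoff, the mean inhibition of sample wells plus 3 SD, cut at about 35% in these data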;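 note: loss of TO-PRO-1 fluorescence as compound displaces dye from 1x1 AA loop RNA; 0% = DMSO only wells and 100% = 100 µM mitoxantrone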
DNA CAG counter = disrupts DNA CAG TO-PRO-1 complex, flagging rCAG hits. shares compounds with rCAG RNA binder. d(CAG) DNA oligo TO-PRO-1 dye displacement, fluorescence. inhibition, % at 3 µM. actives 94% (n = 4,300);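 active = inhibition above its plate's cutoff, the mean test-well inhibition plus 3 SD, cut at about 4.8% in these data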;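 note: 0% = DNA dye mix with DMSO and 100% = 100 µM mitoxantrone; hits displace the dye from DNA and so lower well fluorescence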
mABHD4 conf = ABHD4 (mouse) inhibition, FP confirmation; shares compounds with ABHD4 inh; actives 55% (n = 1,800); inhibition, % at 8.92 µM; purified mABHD4, FP-Rh probe fluorescence polarization;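 active = mean inhibition across replicates above the hit cutoff set in the primary screen, cut at about 30% in these data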;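 note: 0% = wild-type ABHD4 with DMSO and 100% = catalytically dead S159A mutant with DMSO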
SIAE confirm = human SIAE inhibition, confirmation; AID 1117263; actives 13% (n = 2,300); SIAE FP-Rh activity-based probe, fluorescence polarization; inhibition, % at 9.66 µM; shares compounds with SIAE primary;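 active = mean inhibition of the replicates above the hit cutoff set in the primary screen, cut at about 17% in these data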;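 note: 0% = SIAE with DMSO and probe and 100% = probe without SIAE; inhibitors lower polarization as more probe stays unbound to SIAE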
Starred values were filed as active, the others as inactive. Only some compounds are listed: those with a hit (about 3.3% of all), similar ones and a draw of the others.

`O=S(=O)(O)c1cccc2cccc(Nc3ccccc3)c12` gave SIAE primary 8.2, rCAG RNA binder 47.0*, ABHD4 inh 61.3*, TCR-CD3 inh 7.1, PRMT1 FP inh 25.1*, rCAG bind conf 64.0*, DNA CAG counter 24.6* and mABHD4 conf 23.3.
C#CC1(O)C2C=C(OC)C(=O)C1C(c1ccccc1)C2C (stereo unspecified) was read as SIAE primary 6.5, rCAG RNA binder 5.7, ABHD4 inh -0.1 and PRMT1 FP inh 0.4.
COc1cc(/C=C(\CCC(=O)O)c2nc3ccccc3s2)ccc1OCC(=O)Nc1c(Cl)cccc1Cl was read as SIAE primary -10.0, rCAG RNA binder 31.8, ABHD4 inh -5.1, TCR-CD3 inh 15.1 and PRMT1 FP inh 1.6.
Screening CC(C)(C)c1ccc(CC(=O)N2CCC2(C)C(=O)NS(=O)(=O)c2cccc(F)c2)cc1 (stereo unspecified) returned SIAE primary -1.0, rCAG RNA binder 38.9*, ABHD4 inh 2.1, TCR-CD3 inh 0.9, PRMT1 FP inh -5.7, rCAG bind conf 29.2 and DNA CAG counter 5.4*.
CC1CCCC(NC(=O)NC(=O)CCl)C1C (stereo unspecified) was read as SIAE primary -1.6, rCAG RNA binder -1.2, ABHD4 inh 2.5, TCR-CD3 inh 10.9 and PRMT1 FP inh 0.4.
For COc1ccc(-n2c(SCC(=O)Nc3ccc(Oc4ccccc4)cc3)nnc2-c2cccnc2)cc1 the results were SIAE primary -1.8, rCAG RNA binder 10.3, ABHD4 inh -3.1 and PRMT1 FP inh 4.2.
For CC(=O)Nc1ccc(S(=O)(=O)Nc2nc3ccccc3nc2Nc2ccc(N)cc2)cc1 the results were SIAE primary 1.1, rCAG RNA binder 41.8*, ABHD4 inh 40.0*, TCR-CD3 inh -1.6, PRMT1 FP inh 22.8*, rCAG bind conf 32.1, DNA CAG counter 11.0* and mABHD4 conf 23.5.
For Oc1ccccc1-c1nc2c3ccccc3c3ccccc3c2[nH]1 the results were SIAE primary 26.6*, rCAG RNA binder 56.3*, ABHD4 inh -19.2, TCR-CD3 inh 3.6, PRMT1 FP inh -0.9, rCAG bind conf 39.4*, DNA CAG counter 28.6* and SIAE confirm -2.3.
Screening O=[N+]([O-])c1ccccc1N/N=C/c1c[nH]c2ccccc12 returned SIAE primary 18.3*, rCAG RNA binder 36.5*, ABHD4 inh 48.9*, TCR-CD3 inh 3.8, PRMT1 FP inh 1.1, rCAG bind conf 24.6, DNA CAG counter 15.8*, mABHD4 conf 88.7* and SIAE confirm 20.5*.
For CC(=O)Nc1ccc(S(=O)(=O)Nc2nc3ccccc3nc2Nc2ccc(C(=O)O)c(O)c2)cc1 the results were SIAE primary -23.8, rCAG RNA binder 47.2*, ABHD4 inh 42.6*, TCR-CD3 inh 18.6, PRMT1 FP inh 16.4, rCAG bind conf 44.9*, DNA CAG counter 12.6* and mABHD4 conf 43.1*.
`c1ccc(Nc2cccc3c(Nc4ccccc4)cccc23)cc1` gave SIAE primary 3.6, rCAG RNA binder 7.2, ABHD4 inh 22.6, TCR-CD3 inh 5.9 and PRMT1 FP inh 9.5.
For C[C@@H]1[C@@H](Sc2ccccc2)CC(=O)O[C@@H]1c1ccc(-c2ccccc2)cc1 the results were SIAE primary -5.4, rCAG RNA binder 10.9, ABHD4 inh -17.5, TCR-CD3 inh 0.4 and PRMT1 FP inh 1.3.
Screening COc1cc(C2c3c([nH]c(=O)[nH]c3=O)Nc3ccc4ccccc4c32)ccc1O (stereo unspecified) returned SIAE primary 30.5*, rCAG RNA binder 42.8*, ABHD4 inh 14.9, TCR-CD3 inh 4.1, PRMT1 FP inh -1.4, rCAG bind conf 23.7, DNA CAG counter 8.2* and SIAE confirm 37.3*.
Screening O=C(CSc1nnc(-c2cccnc2)n1-c1ccccc1)Nc1ccc(OCc2ccccc2)cc1 returned SIAE primary -5.4, rCAG RNA binder 5.8, ABHD4 inh -3.8 and PRMT1 FP inh -2.0.
Screening O=C(O)[C@@H]1CCCN1C(=O)c1ccccc1N1C(=O)[C@@H]2Cc3c([nH]c4ccccc34)C(c3cccc(Cl)c3)N2C1=O (stereo partly specified) returned SIAE primary 43.9*, rCAG RNA binder 35.2*, ABHD4 inh -24.1, TCR-CD3 inh 14.9, PRMT1 FP inh 4.9, rCAG bind conf 49.4*, DNA CAG counter 13.1* and SIAE confirm -11.2.
COc1ccc2[nH]c3c(C)c4ccncc4c(C)c3c2c1 was read as SIAE primary 21.3*, rCAG RNA binder 37.4*, ABHD4 inh 31.7*, TCR-CD3 inh -5.5, PRMT1 FP inh -4.7, rCAG bind conf 24.7, DNA CAG counter 27.2*, mABHD4 conf 57.0* and SIAE confirm 19.8*.
`COc1cc(/C=N/NC(=O)C(Cc2c[nH]c3ccccc23)NC(=O)OCC(C)C)cc([N+](=O)[O-])c1O` (stereo unspecified) gave SIAE primary 55.1*, rCAG RNA binder 56.6*, ABHD4 inh 36.2*, TCR-CD3 inh -2.4, PRMT1 FP inh 10.4, rCAG bind conf 68.8*, DNA CAG counter 24.7*, mABHD4 conf 49.5* and SIAE confirm 43.8*.
For CCS(=O)(=O)C1=NN2C(=N)/C(=C\c3ccc(OC(=O)c4ccco4)cc3)C(=O)N=C2S1 the results were SIAE primary -11.2, rCAG RNA binder 24.1, ABHD4 inh 0.7, TCR-CD3 inh 9.6 and PRMT1 FP inh 0.5.
For CSc1nsc(N/N=C/c2ccccc2)c1C#N the results were SIAE primary 10.2, rCAG RNA binder 22.7, ABHD4 inh 23.9, TCR-CD3 inh -2.7 and PRMT1 FP inh 3.6.
`COC(=O)[C@]12C[C@H](CC(=O)N3CCCCC3)C(=O)N(Cc3ccc4c(c3)OCO4)C1=C[C@H](C(C)C)O[C@@H]2C1CC1` gave SIAE primary 2.9, rCAG RNA binder 1.4, ABHD4 inh -4.5 and PRMT1 FP inh -3.8.
